Columns and labels:
[1] = target: T1, Renin (Homo sapiens, UniProt P00797); test: Tested for inhibition of human plasma renin; assay type: cell-free
T1 sequence (P00797 whole entry): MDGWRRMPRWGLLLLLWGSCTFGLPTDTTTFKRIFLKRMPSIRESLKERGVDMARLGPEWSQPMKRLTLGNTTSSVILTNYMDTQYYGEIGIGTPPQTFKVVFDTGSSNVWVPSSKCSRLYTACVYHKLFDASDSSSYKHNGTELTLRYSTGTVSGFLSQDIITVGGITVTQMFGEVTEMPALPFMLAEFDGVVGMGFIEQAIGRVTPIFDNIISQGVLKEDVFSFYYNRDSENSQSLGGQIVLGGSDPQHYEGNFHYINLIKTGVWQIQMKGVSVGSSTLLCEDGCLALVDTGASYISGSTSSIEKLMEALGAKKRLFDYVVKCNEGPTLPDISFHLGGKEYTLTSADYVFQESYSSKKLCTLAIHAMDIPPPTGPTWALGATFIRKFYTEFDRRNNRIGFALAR
Procedure, shortened: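 Human plasma containing EDTA-2Na (14 mM) and neomycin sulfate (0.3%) mixed with 0.5 M phosphate buffer pH 7.0, Phe-Ala-Pro (20 mM aqueous stock) and inhibitor in DMSO; 60 min at 37 °C; angiotensin I generated quantified by radioimmunoassay.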

[2] = target: T1, Renin; test: Tested for inhibition of renin from human
[3] = target: Pepsin A (Sus scrofa, UniProt P00791); test: Tested for inhibition of pepsin from porcine
Sequence of Pepsin A (P00791 whole entry): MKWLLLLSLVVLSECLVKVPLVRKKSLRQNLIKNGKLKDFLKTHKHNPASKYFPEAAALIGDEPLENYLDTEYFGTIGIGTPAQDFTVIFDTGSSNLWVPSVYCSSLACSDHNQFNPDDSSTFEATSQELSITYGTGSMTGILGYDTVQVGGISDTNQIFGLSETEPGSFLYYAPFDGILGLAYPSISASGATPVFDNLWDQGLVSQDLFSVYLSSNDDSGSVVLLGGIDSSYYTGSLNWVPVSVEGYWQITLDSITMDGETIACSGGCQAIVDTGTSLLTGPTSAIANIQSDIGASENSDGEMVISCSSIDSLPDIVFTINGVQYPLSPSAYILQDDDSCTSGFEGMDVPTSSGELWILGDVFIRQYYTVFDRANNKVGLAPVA
Procedure, shortened: (§1)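 Run at 37 °C with hemoglobin substrate at pH 3.2 for cathepsin D, casein substrate at pH 2.0 for pepsin.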

[4] = target: T2, Cathepsin D (Bos taurus, UniProt P80209); test: Tested for inhibition of Cathepsin D from bovine; procedure, shortened: as §1
T2 sequence (P80209 whole entry): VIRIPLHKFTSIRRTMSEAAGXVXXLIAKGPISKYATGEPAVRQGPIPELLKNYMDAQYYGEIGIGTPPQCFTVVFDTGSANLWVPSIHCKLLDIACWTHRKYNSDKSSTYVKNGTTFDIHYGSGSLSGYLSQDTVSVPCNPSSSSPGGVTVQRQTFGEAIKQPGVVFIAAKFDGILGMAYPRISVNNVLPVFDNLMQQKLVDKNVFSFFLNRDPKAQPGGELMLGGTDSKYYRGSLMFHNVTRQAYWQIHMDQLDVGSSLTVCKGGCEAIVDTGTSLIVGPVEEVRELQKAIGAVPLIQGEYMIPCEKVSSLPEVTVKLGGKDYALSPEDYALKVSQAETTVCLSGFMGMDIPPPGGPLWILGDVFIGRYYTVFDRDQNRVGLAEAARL

[5] = target: T3, Angiotensin-converting enzyme (Oryctolagus cuniculus, UniProt P12822); test: Tested for inhibition of Angiotensin I converting enzyme from rabbit.
T3 sequence (P12822 whole entry): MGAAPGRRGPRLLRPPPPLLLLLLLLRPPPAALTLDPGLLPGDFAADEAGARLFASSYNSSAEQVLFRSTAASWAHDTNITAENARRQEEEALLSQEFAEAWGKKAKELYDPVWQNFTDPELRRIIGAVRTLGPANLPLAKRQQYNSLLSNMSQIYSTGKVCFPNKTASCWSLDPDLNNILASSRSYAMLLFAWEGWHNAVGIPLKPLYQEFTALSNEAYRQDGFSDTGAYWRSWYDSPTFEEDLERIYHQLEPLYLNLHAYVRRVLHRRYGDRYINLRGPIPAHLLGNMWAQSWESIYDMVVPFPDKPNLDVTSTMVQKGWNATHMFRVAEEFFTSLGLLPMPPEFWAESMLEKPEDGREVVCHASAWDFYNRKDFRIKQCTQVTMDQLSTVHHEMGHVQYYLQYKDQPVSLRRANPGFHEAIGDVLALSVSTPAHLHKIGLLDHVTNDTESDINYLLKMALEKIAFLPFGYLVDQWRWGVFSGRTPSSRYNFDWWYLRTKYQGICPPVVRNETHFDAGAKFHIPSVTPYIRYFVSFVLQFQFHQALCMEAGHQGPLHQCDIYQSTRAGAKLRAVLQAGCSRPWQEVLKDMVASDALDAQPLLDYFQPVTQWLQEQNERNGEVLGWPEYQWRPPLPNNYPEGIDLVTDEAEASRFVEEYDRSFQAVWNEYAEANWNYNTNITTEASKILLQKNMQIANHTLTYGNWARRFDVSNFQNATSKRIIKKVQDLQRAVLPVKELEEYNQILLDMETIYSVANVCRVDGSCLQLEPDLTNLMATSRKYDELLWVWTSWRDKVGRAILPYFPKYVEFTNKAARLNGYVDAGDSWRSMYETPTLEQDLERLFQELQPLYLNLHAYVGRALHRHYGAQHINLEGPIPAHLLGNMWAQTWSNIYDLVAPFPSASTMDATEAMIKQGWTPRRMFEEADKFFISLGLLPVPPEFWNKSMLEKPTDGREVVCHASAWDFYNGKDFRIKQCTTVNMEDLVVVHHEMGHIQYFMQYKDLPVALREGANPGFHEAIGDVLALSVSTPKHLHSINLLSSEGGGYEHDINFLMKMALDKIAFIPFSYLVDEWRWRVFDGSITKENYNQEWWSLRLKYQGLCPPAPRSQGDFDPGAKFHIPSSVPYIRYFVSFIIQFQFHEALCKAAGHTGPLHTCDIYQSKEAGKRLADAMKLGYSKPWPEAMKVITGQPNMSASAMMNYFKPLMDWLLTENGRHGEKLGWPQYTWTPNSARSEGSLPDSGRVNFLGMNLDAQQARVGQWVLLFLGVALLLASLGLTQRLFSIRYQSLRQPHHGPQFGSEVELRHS
Procedure, shortened: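 Inhibition measured at 37 °C with Hip-His-Leu substrate, pH 8.3.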

Row | Structure (SMILES) | IC50 [1] [nM] | IC50 [2] [nM] | IC50 [3] [nM] | IC50 [4] [nM] | IC50 [5] [nM]
1 | CC(C)OC(=O)[C@@H](O)[C@@H](CC1CCCCC1)NC(=O)[C@H](Cc1c[nH]cn1)NC(=O)[C@@H](CC(=O)N1CCOCC1)Cc1cccc2ccccc12 | 4200 | 2700 | – | – | –
2 | CC(C)OC(=O)[C@H](O)[C@@H](CC1CCCCC1)NC(=O)[C@H](Cc1c[nH]cn1)NC(=O)[C@@H](CC(=O)N1CCOCC1)Cc1cccc2ccccc12 | 2100 | 3500 | – | – | –
3 | CC(C)OC(=O)C(O)[C@@H](Cc1ccccc1)NC(=O)[C@H](Cc1cnc[nH]1)NC(=O)[C@@H](CC(=O)N1CCOCC1)Cc1cccc2ccccc12 (some centres not stated) | 270 | 110 | – | – | –
4 | CC(C)OC(=O)[C@H](O)[C@H](CC1CCCCC1)NC(=O)[C@H](Cc1c[nH]cn1)NC(=O)[C@H](CC(=O)N1CCOCC1)Cc1cccc2ccccc12 | 1500 | 4200 | – | – | –
5 | CC(C)CC(=O)N[C@H](C(=O)N[C@H](C(=O)N[C@@H](CC(C)C)[C@@H](O)CC(=O)N[C@@H](C)C(=O)N[C@@H](CC(C)C)[C@@H](O)CC(=O)O)C(C)C)C(C)C [PEPSTATIN] | – | – | 18 | – | > 100000

The remaining lines, values ahead:

Row | IC50 [1] [nM] | IC50 [2] [nM] | IC50 [3] [nM] | IC50 [4] [nM] | IC50 [5] [nM] | Structure (SMILES)
6 | 2300 | 2500 | – | – | – | CC(C)OC(=O)[C@H](O)[C@H](CC1CCCCC1)NC(=O)[C@@H](Cc1c[nH]cn1)NC(=O)[C@@H](CC(=O)N1CCOCC1)Cc1cccc2ccccc12
7 | 4.7 | 2.4 | > 100000 | 80000 | > 100000 | CC(C)OC(=O)[C@H](O)[C@H](CC1CCCCC1)NC(=O)[C@H](Cc1c[nH]cn1)NC(=O)[C@@H](CC(=O)N1CCOCC1)Cc1cccc2ccccc12

Source: ChEMBL document CHEMBL1124974, “Orally potent human renin inhibitors derived from angiotensinogen transition state: design, synthesis, and mode of interaction” (J Med Chem, 1990)
